ChEMBL document CHEMBL1123192 (J Med Chem, 1986)

Columns and labels:
[1] = target: Beta-1 adrenergic receptor (Cavia porcellus) (UniProt B0FL73); experiment: Beta-1 adrenergic receptor ISA (intrinsic sympathomimetic activity)using the guinea pig right atria was measured as % increase of positive chronotropic effect (basal spontaneous beating rate) at 1x10E-7 M
[2] = tested on: Rattus norvegicus; experiment: Maximal change in heart rate (HR) measured as % change from pretreatment value at dose of 25 mg/kg in SHR; type: functional
Outline: (§1)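 Spontaneously hypertensive rats; test agent dissolved or dispersed in 0.5% methylcellulose and given by gastric gavage at 5 mL/kg after a 1-h equilibration. Doses ranged from 1 to 100 mg/kg, with 4–8 animals per dose. MABP and HR were monitored for 4 h. Pretreatment values and maximal % change were recorded, and maximal changes were compared with vehicle by Dunnett's t test.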

[3] = tested on: Rattus norvegicus; experiment: Maximal change in heart rate (HR) measured as pretreatment value at dose of 25 mg/kg in SHR; type: functional
Outline: as §1

[4] = tested on: Rattus norvegicus; experiment: Maximal change in mean arterial blood pressure (MABP) measured as % change from pretreatment value at dose of 5 mg/kg in SHR; type: functional
Outline: as §1

[5] = organism: Cavia porcellus; experiment: Beta-2-adrenoceptor ISA (intrinsic sympathomimetic activity)was measured as relaxant effect against a PGF2-alpha contracted guinea pig trachea at 1x10E-5 M; type: functional
[6] = tested on: Rattus norvegicus; experiment: Maximal change in mean arterial blood pressure (MABP) measured as pretreatment value at dose of 25 mg/kg in SHR; type: functional
Outline: as §1

[7] = tested on: Rattus norvegicus; experiment: Maximal change in mean arterial blood pressure (MABP) measured as % change from pretreatment value at dose of 10 mg/kg in SHR; type: functional
Outline: as §1

[8] = tested on: Rattus norvegicus; experiment: Maximal change in heart rate (HR) measured as % change from pretreatment value at dose of 5 mg/kg in SHR; type: functional
Outline: as §1

[9] = tested on: Rattus norvegicus; experiment: Maximal change in mean arterial blood pressure (MABP) measured as % change from pretreatment value at dose of 25 mg/kg; type: functional
Outline: as §1

[10] = tested on: Rattus norvegicus; experiment: Maximal change in heart rate (HR) measured as % change from pretreatment value at dose of 10 mg/kg in SHR; type: functional
Outline: as §1

[11] = target: Beta-2 adrenergic receptor (Cavia porcellus, UniProt Q8K4Z4); experiment: The compound was evaluated for the antagonistic activity against beta-2 adrenergic receptor.; type: functional; settings: read-out: pA2 (converted)
Outline: (§2)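 Isolated tissue suited to each receptor test, held in 10-mL organ baths of Krebs-Henseleit solution at 37 °C and gassed with 95% O2/5% CO2. Antagonism was judged by how several concentrations of test agent altered a cumulative concentration-response curve to a receptor-specific agonist.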

[12] = target: Beta-1 adrenergic receptor (Cavia porcellus, UniProt B0FL73); experiment: The compound was evaluated for the antagonistic activity against beta-1 adrenergic receptor.; type: functional; settings: read-out: pA2 (converted)
Outline: as §2

[13] = tested on: Rattus norvegicus; experiment: Maximal change in mean arterial blood pressure (MABP) measured as pretreatment value at dose of 5 mg/kg in SHR; type: functional
Outline: as §1

[14] = target: T1, Adrenergic receptor alpha-2 (Rattus norvegicus, UniProt P22086+P19328+P22909); experiment: The compound was evaluated for the antagonistic activity against alpha-2 adrenergic receptor.; type: functional
T1 sequence (P22086 whole entry): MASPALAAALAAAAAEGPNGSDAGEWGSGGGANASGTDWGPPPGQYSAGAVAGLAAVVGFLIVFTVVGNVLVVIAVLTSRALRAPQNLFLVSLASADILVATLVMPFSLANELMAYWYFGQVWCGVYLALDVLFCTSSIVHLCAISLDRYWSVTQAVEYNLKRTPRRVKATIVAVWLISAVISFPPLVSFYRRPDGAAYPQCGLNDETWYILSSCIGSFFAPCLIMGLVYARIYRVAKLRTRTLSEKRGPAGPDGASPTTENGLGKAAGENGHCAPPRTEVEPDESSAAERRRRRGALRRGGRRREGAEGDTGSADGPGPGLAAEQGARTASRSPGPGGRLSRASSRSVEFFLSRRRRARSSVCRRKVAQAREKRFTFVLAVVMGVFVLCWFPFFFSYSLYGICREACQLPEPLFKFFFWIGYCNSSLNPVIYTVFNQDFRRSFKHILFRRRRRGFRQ
T1 sequence (P19328 whole entry): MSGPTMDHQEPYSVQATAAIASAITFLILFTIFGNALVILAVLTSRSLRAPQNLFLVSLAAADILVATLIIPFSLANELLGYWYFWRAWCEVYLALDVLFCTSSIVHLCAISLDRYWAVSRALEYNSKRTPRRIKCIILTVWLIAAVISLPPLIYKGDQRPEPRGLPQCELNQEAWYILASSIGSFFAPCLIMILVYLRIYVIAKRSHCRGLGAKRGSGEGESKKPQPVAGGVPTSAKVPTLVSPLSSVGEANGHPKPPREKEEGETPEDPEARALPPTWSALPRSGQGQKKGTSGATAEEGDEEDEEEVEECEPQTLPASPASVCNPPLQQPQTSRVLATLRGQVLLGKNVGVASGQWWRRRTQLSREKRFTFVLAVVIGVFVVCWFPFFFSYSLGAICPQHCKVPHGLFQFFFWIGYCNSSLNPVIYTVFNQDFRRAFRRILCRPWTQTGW
T1 sequence (P22909 whole entry): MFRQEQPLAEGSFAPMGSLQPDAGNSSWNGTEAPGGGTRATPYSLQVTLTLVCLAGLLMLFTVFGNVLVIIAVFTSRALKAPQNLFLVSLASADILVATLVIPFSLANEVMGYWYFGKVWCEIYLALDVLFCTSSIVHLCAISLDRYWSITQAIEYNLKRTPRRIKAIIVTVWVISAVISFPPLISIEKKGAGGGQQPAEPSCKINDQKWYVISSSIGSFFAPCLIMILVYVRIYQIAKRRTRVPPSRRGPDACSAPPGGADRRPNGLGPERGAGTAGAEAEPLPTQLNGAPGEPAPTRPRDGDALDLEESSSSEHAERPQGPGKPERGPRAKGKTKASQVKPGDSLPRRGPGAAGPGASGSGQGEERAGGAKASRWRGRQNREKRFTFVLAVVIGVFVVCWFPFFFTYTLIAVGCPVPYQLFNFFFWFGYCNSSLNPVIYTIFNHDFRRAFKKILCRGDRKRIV

[15] = tested on: Rattus norvegicus; experiment: Maximal change in mean arterial blood pressure (MABP) measured as pretreatment value at dose of 10 mg/kg in SHR; type: functional
Outline: as §1

[16] = tested on: Rattus norvegicus; experiment: TMaximal change in heart rate (HR) measured as pretreatment value at dose of 5 mg/kg in SHR; type: functional
Outline: as §1

[17] = tested on: Rattus norvegicus; experiment: Maximal change in heart rate (HR) measured as pretreatment value at dose of 10 mg/kg in SHR; type: functional
Outline: as §1

[18] = tested on: Rattus norvegicus; experiment: Maximal change in mean arterial blood pressure (MABP) measured as pretreatment value at dose of 50 mg/kg in SHR; type: functional
Outline: as §1

[19] = tested on: Rattus norvegicus; experiment: Maximal change in heart rate (HR) measured as % change from pretreatment value at dose of 50 mg/kg in SHR; type: functional
Outline: as §1

[20] = target: T2, Adrenergic receptor alpha-1 (Homo sapiens, UniProt P35348+P25100+P35368); experiment: The compound was evaluated for the antagonistic activity against alpha-1 adrenergic receptor.; type: functional, Oryctolagus cuniculus
T2 sequence (P35348 whole entry): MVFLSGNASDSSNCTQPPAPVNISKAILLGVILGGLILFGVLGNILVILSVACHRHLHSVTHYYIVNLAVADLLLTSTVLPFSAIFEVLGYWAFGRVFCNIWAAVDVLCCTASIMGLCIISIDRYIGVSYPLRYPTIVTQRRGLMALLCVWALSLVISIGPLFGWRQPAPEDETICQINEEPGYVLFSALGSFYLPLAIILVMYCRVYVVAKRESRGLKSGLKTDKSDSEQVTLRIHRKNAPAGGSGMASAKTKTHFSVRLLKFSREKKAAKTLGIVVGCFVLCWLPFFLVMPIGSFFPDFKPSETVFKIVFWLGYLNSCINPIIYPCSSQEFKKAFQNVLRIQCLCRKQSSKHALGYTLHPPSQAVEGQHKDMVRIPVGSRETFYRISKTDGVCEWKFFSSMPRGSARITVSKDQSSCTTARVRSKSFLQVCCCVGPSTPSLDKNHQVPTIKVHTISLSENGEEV
T2 sequence (P25100 whole entry): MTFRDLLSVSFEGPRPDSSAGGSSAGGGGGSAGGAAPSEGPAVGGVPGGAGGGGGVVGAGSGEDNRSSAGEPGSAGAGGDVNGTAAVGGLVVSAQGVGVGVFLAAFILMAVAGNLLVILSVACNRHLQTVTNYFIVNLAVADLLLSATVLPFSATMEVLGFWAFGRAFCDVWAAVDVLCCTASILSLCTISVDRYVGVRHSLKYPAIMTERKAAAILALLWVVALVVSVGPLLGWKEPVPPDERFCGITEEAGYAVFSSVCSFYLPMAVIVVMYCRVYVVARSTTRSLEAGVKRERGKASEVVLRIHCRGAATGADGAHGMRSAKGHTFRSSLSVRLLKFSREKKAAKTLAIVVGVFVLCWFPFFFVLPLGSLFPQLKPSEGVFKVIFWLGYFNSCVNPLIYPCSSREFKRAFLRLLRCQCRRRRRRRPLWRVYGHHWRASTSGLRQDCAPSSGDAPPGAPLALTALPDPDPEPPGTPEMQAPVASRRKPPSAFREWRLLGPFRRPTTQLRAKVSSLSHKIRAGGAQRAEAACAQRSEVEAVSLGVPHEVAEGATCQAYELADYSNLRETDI
T2 sequence (P35368 whole entry): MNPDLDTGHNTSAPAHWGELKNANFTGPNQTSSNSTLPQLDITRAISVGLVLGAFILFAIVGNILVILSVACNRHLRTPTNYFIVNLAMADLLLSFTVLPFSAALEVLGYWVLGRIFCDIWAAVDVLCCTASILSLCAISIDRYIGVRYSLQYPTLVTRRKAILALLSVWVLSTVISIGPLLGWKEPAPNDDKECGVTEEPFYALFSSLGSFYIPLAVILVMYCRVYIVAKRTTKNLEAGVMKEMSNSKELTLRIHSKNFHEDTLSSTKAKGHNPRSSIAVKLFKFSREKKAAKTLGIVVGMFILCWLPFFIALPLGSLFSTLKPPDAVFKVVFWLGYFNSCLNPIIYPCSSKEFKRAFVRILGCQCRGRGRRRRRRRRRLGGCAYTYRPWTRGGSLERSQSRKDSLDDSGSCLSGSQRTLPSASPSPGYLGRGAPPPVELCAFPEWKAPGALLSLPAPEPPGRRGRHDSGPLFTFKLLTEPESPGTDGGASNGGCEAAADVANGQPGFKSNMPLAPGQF
Outline: as §2

[21] = target: Beta-1 adrenergic receptor (Cavia porcellus) (UniProt B0FL73); experiment: Beta-1-adrenoceptor ISA (intrinsic sympathomimetic activity)using the guinea pig right atria was measured as % increase of positive chronotropic effect (basal spontaneous beating rate) at 1x10E-6 M; type: functional
[22] = tested on: Rattus norvegicus; experiment: Maximal change in mean arterial blood pressure (MABP) measured as % change from pretreatment value at dose of 50 mg/kg in SHR; type: functional
Outline: as §1

[23] = tested on: Rattus norvegicus; experiment: Maximal change in heart rate (HR) measured as pretreatment value at dose of 50 mg/kg in SHR; type: functional
Outline: as §1

Sequence of Beta-1 adrenergic receptor (Cavia porcellus) (B0FL73 1-467): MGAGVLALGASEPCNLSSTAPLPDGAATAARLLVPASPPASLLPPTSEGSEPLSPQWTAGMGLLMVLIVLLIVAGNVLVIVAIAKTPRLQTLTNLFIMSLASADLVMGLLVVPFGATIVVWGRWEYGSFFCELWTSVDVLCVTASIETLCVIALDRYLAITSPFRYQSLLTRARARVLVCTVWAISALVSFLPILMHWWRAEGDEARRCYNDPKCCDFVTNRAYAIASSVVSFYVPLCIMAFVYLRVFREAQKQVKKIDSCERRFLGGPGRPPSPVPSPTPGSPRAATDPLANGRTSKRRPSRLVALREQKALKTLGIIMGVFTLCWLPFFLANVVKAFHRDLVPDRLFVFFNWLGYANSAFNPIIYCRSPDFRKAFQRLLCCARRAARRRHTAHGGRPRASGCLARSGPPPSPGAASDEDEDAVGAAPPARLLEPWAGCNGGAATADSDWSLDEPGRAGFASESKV
Sequence of Beta-1 adrenergic receptor (B0FL73 whole entry): as the sequence (B0FL73 1-467) above
Sequence of Beta-2 adrenergic receptor (Q8K4Z4 whole entry): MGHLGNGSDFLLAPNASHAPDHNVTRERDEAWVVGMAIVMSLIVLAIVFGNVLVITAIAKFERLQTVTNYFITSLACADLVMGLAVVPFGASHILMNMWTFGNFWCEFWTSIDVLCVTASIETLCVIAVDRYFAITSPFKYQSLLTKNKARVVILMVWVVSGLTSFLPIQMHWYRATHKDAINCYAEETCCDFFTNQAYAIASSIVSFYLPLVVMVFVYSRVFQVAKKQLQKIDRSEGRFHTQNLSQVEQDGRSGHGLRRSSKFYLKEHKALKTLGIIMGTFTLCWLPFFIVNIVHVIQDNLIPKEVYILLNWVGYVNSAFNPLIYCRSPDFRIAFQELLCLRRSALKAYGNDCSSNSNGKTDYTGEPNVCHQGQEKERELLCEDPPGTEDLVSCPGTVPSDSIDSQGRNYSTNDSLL

SMILES: CC(CCc1ccccc1)NCC(O)c1ccc(O)c(C(N)=O)c1 (configuration not stated) [LABETALOL]
- Change [1]: 0%
- Change [2]: -27%
- HR [3]: 437 beats min-1
- Change [4]: -14%
- Change [5]: 62%
- MABP [6]: 163 mmHg
- Change [7]: -25%
- Change [8]: -15%
- Change [9]: -31%
- Change [10]: -23%
- Kb [11]: 39.8 nM
- Kb [12]: 31.6 nM
- MABP [13]: 161 mmHg
- pA2 [14]: < 5
- MABP [15]: 158 mmHg
- HR [16]: 424 beats min-1
- HR [17]: 457 beats min-1

SMILES: CC(CCc1ccccc1)NCC(O)c1cc(C(N)=O)c2c(ccn2C)c1 (configuration not stated)
- MABP [18]: 166 mmHg
- Change [5]: 34.6%
- Change [19]: -15%
- Kb [11]: > 10000 nM
- pA2 [20]: 6.2
- Change [21]: 2.7%
- Kb [12]: > 1000 nM
- Change [22]: -13%
- pA2 [14]: < 5
- HR [23]: 411 beats min-1
